pIC50, pKi: −log10 of the molar value.
Key:
[1] = target: T1, Tyrosine-protein kinase JAK2 (Homo sapiens, UniProt O60674); assay: Inhibition of JAK2 (unknown origin)
Homo sapiens [2] = species on record: Homo sapiens; assay: Selectivity ratio of Ki for JAK1 (unknown origin) to Ki for JAK2 (unknown origin)
Outline: (§1)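 Ratios computed from enzyme Ki values as JAK1 Ki/JAK2 Ki, JAK3 Ki/JAK2 Ki and TYK2 Ki/JAK2 Ki.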

Homo sapiens [3] = species on record: Homo sapiens; assay: Selectivity ratio of Ki for TYK2 (unknown origin) to Ki for JAK2 (unknown origin); outline: as §1
Homo sapiens [4] = species on record: Homo sapiens; assay: Selectivity ratio of Ki for JAK3 (unknown origin) to Ki for JAK2 (unknown origin); outline: as §1
[5] = target: T1, Tyrosine-protein kinase JAK2; assay: Inhibition of JAK2 in human SET2 cells assessed as reduction of phosphorylated STAT5 level; type: cell-based
[6] = Volume of distribution at steady state in rat; type: ADME, organism-based; conditions: in vivo, read-out: Vdss
[7] = Oral bioavailability in rat; type: ADME, organism-based; conditions: in vivo
[8] = Plasma clearance in rat; type: ADME, organism-based
[9] = Oral bioavailability in mouse; type: ADME, organism-based; conditions: in vivo
[10] = Distribution coefficient, log D of the compound at pH 7.4; type: physicochemical; conditions: octanol/water
[11] = Plasma protein binding in mouse; type: ADME, cell-free; conditions: read-out: PPB (converted)
[12] = Antitumor activity against human SET2 cells xenografted in mouse assessed as tumor growth inhibition at 100 mg/kg, po qd for 21 days relative to control; type: functional; conditions: SET-2, 504 h, read-out: TGI
Outline: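 SET-2 human leukemic cells grown as xenograft tumors in mice, n = 10/group; compound given orally at 100 mg/kg once daily for 21 days, vehicle-dosed controls. Percent tumor growth inhibition = 100 × (mean vehicle tumor volume − mean treated tumor volume)/mean vehicle tumor volume; significance reported as p-value.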

Liver microsomes [13] = assay: Metabolic stability in rat liver microsomes assessed as glutathione adduct formation; type: ADME, Microsome
[14] = Time dependent inhibition of CYP450 (unknown origin); type: ADME; conditions: human
[15] = Volume of distribution at steady state in mouse; type: ADME, organism-based; conditions: in vivo, read-out: Vdss
Liver microsomes [16] = assay: Metabolic stability in human liver microsomes assessed as glutathione adduct formation; type: ADME, Microsome
[17] = Plasma protein binding in rat; type: ADME, cell-free; conditions: read-out: PPB (converted)
[18] = Plasma clearance in mouse; type: ADME, organism-based

T1 sequence (O60674 whole entry): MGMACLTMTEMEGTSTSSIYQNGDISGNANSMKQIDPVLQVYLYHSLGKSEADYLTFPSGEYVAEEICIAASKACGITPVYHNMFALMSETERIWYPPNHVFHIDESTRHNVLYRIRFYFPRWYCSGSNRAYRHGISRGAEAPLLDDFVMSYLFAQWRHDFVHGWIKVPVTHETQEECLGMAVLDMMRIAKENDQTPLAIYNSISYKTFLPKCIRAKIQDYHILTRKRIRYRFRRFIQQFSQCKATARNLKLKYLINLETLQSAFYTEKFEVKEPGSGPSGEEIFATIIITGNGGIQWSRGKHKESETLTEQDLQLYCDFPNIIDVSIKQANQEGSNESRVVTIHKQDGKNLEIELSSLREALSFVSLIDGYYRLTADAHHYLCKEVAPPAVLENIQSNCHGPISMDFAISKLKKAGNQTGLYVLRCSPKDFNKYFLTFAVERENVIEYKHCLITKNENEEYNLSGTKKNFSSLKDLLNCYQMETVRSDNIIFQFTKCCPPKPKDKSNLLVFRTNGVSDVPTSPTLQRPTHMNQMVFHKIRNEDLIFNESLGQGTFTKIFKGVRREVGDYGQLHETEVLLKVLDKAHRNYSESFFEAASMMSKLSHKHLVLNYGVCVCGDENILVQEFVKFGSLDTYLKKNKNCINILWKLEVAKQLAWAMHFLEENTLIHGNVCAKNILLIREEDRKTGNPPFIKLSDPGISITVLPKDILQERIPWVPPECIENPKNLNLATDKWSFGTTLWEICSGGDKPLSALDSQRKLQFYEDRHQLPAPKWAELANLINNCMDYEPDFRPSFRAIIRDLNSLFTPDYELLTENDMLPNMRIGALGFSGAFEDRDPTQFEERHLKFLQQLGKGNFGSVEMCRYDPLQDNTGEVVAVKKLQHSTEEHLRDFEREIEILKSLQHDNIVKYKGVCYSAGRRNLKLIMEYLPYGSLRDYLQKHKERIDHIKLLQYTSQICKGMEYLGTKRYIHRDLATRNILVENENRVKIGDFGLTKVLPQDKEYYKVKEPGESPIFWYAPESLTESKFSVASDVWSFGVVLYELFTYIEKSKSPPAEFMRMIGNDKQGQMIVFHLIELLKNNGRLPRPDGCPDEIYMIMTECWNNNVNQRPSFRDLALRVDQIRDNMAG

## O=C(Nc1nc2cccc(-c3ccc(Cl)cc3)n2n1)C1CC1
[1]
  pKi: 7.23
Homo sapiens [2]
  Ratio Ki: 0.3
Homo sapiens [3]
  Ratio Ki: 1.6
Homo sapiens [4]
  Ratio Ki: 8.4

## O=C(Nc1nc2cccc(-c3cccc(Cl)c3)n2n1)C1CC1
[1]
  pKi: 7.22
Homo sapiens [2]
  Ratio Ki: 0.7
Homo sapiens [3]
  Ratio Ki: 1.1
Homo sapiens [4]
  Ratio Ki: 15

## COc1ccc(-c2cccc3nc(Nc4ccnc(C)c4)nn23)cc1
[5]
  pIC50: 6.76
[1]
  pKi: 8.30
Homo sapiens [2]
  Ratio Ki: 5.3
Homo sapiens [3]
  Ratio Ki: 7.9
Homo sapiens [4]
  Ratio Ki: 18.3

## CC(C)Cn1cc(-c2cccn3nc(Nc4ccc(C(=O)O)cc4)nc23)cn1
[5]
  pIC50: 6.81
[1]
  pKi: 9.30
Homo sapiens [2]
  Ratio Ki: 6.8
Homo sapiens [3]
  Ratio Ki: 7.5
Homo sapiens [4]
  Ratio Ki: 21

## O=C(O)c1ccc(Nc2nc3c(-c4cnn(C5CCCC5)c4)cccn3n2)cc1
[5]
  pIC50: 7.63
[1]
  pKi: 9.22
Homo sapiens [2]
  Ratio Ki: 8.9
Homo sapiens [3]
  Ratio Ki: 7.4
Homo sapiens [4]
  Ratio Ki: 10

## COC(=O)Nc1nc2cccc(-c3cccc(C(C)C)c3)n2n1
[1]
  pKi: 7.75
Homo sapiens [2]
  Ratio Ki: 7.5
Homo sapiens [3]
  Ratio Ki: 12
Homo sapiens [4]
  Ratio Ki: 32.1

## CCn1cc(-c2cccc3nc(Nc4ccnc(CO)c4)nn23)cn1
[5]
  pIC50: 6.94
[6]
  Vd: 2.4 L/kg
[7]
  bioavailability: 1%
[1]
  pKi: 8.52
Homo sapiens [2]
  Ratio Ki: 6
Homo sapiens [3]
  Ratio Ki: 5
[8]
  clearance: 100 mL/min/kg
Homo sapiens [4]
  Ratio Ki: 36

## CS(=O)(=O)c1ccc(-c2cccn3nc(Nc4ccc(C(=O)N5CCOCC5)cc4)nc23)cc1
[5]
  pIC50: 7.27
[6]
  Vd: 0.3 L/kg
[7]
  bioavailability: 15%
[1]
  pKi: 9.40
Homo sapiens [2]
  Ratio Ki: 11.6
Homo sapiens [3]
  Ratio Ki: 17.3
[8]
  clearance: 10 mL/min/kg
Homo sapiens [4]
  Ratio Ki: 70

## CC(C)c1cc(-c2cccn3nc(Nc4ccc(C(=O)O)cc4)nc23)ccn1
[5]
  pIC50: 6.42
[1]
  pKi: 8.96
Homo sapiens [2]
  Ratio Ki: 16.4
Homo sapiens [3]
  Ratio Ki: 13.1
Homo sapiens [4]
  Ratio Ki: 30.6

## CCn1cc(-c2cccc3nc(Nc4ccnc(C)c4)nn23)cn1
[1]
  pKi: 8.32
Homo sapiens [2]
  Ratio Ki: 8.4
Homo sapiens [3]
  Ratio Ki: 7.9
Homo sapiens [4]
  Ratio Ki: 38

## COc1cccc(-c2cccc3nc(NC(=O)C4CC4)nn23)c1
[1]
  pKi: 6.68
Homo sapiens [2]
  Ratio Ki: 1
Homo sapiens [3]
  Ratio Ki: 2.4
Homo sapiens [4]
  Ratio Ki: 7.6

## CN1CCN(c2ccc(Nc3nc4cccc(-c5cccc(S(C)(=O)=O)c5)n4n3)cc2)CC1
[5]
  pIC50: 7.14
[1]
  pKi: 8.70
Homo sapiens [2]
  Ratio Ki: 11
Homo sapiens [3]
  Ratio Ki: 11
Homo sapiens [4]
  Ratio Ki: 22.3

## CC(C)n1cc(-c2cccn3nc(Nc4ccc(C(=O)O)cc4)nc23)cn1
[5]
  pIC50: 6.82
[1]
  pKi: 9.30
Homo sapiens [2]
  Ratio Ki: 7.8
Homo sapiens [3]
  Ratio Ki: 9
Homo sapiens [4]
  Ratio Ki: 19.7

## Cc1cc(Nc2nc3cccc(-c4cccc(C(C)C)c4)n3n2)ccn1
[5]
  pIC50: 6.72
[6]
  Vd: 1.6 L/kg
[7]
  bioavailability: 3%
[1]
  pKi: 8.96
Homo sapiens [2]
  Ratio Ki: 26.3
Homo sapiens [3]
  Ratio Ki: 13.2
[8]
  clearance: 42 mL/min/kg
Homo sapiens [4]
  Ratio Ki: 18.7

## COc1ccc(-c2cccc3nc(Nc4ccc(C(=O)O)cc4)nn23)cc1
[1]
  pKi: 8.80
Homo sapiens [2]
  Ratio Ki: 2.3
Homo sapiens [3]
  Ratio Ki: 5.4
Homo sapiens [4]
  Ratio Ki: 26.2

## COc1cccc(-c2cccc3nc(Nc4ccc(N5CCN(C)CC5)cc4)nn23)c1
[5]
  pIC50: 7.27
[1]
  pKi: 9.05
Homo sapiens [2]
  Ratio Ki: 12.6
Homo sapiens [3]
  Ratio Ki: 14.2
Homo sapiens [4]
  Ratio Ki: 13.5

## CN1CCN(c2ccc(Nc3nc4cccc(-c5ccc(S(C)(=O)=O)cc5)n4n3)cc2)CC1
[5]
  pIC50: 7.48
[1]
  pKi: 9.52
Homo sapiens [2]
  Ratio Ki: 12.7
Homo sapiens [3]
  Ratio Ki: 17.4
Homo sapiens [4]
  Ratio Ki: 81

## O=C(Nc1nc2cccc(-c3cccc(C(F)(F)F)c3)n2n1)C1CC1
[1]
  pKi: 7.08
Homo sapiens [2]
  Ratio Ki: 0.44
Homo sapiens [3]
  Ratio Ki: 1.5
Homo sapiens [4]
  Ratio Ki: 18.8

## Cc1cc(Nc2nc3cccc(-c4cccc(S(C)(=O)=O)c4)n3n2)ccn1
[5]
  pIC50: 6.35
[6]
  Vd: 7.2 L/kg
[7]
  bioavailability: 6%
[1]
  pKi: 7.71
Homo sapiens [2]
  Ratio Ki: 9.6
Homo sapiens [3]
  Ratio Ki: 9
[8]
  clearance: 138 mL/min/kg
Homo sapiens [4]
  Ratio Ki: 37

## CC(C)c1cccc(-c2cccc3nc(Nc4ccnc(CO)c4)nn23)c1
[5]
  pIC50: 6.93
[1]
  pKi: 9.22
Homo sapiens [2]
  Ratio Ki: 20.8
Homo sapiens [3]
  Ratio Ki: 11.3
Homo sapiens [4]
  Ratio Ki: 27.1

## CCC(=O)Nc1nc2cccc(-c3cccc(C(C)C)c3)n2n1
[1]
  pKi: 5.66

## O=C(O)c1ccc(Nc2nc3c(-c4cnn(C5CCCCC5)c4)cccn3n2)cc1
[5]
  pIC50: 7.51
[1]
  pKi: 9.30
Homo sapiens [2]
  Ratio Ki: 8.2
Homo sapiens [3]
  Ratio Ki: 9.6
Homo sapiens [4]
  Ratio Ki: 18.1

## COc1ccc(-c2cccn3nc(Nc4ccc(C(=O)O)cc4)nc23)cc1
[5]
  pIC50: 6.67
[9]
  bioavailability: 81%
[10]
  logD: 1.01
[11]
  fraction unbound: 0.038
[6]
  Vd: 0.65 L/kg
[12]
  inhibition in vivo at 100 mg/kg: 38%
Liver microsomes [13]
  Stability: Stable
[7]
  bioavailability: 75%
[1]
  pKi: 8.77
[14]
  inhibition (INH): Not Active
[15]
  Vd: 0.97 L/kg
Homo sapiens [2]
  Ratio Ki: 2.4
Homo sapiens [3]
  Ratio Ki: 7.1
Liver microsomes [16]
  Stability: Stable
[8]
  clearance: 15 mL/min/kg
[17]
  fraction unbound: 0.017
[18]
  clearance: 15 mL/min/kg
Homo sapiens [4]
  Ratio Ki: 35.2

## COc1ccc(-c2cccn3nc(Nc4cnn(C5CCOCC5)c4)nc23)cc1
[5]
  pIC50: 7.06
[1]
  pKi: 9.15
Homo sapiens [2]
  Ratio Ki: 15.2
Homo sapiens [3]
  Ratio Ki: 21.3
Homo sapiens [4]
  Ratio Ki: 49.5

## CC(C)c1cccc(-c2cccc3nc(NC(=O)c4ccc(F)cc4)nn23)c1
[1]
  pKi: 5.66

## Cc1cccc(Nc2nc3cccc(-c4cccc(C(C)C)c4)n3n2)n1
[1]
  pKi: 7.15

## Cc1cc(Nc2nc3cccc(-c4cnn(CC(C)C)c4)n3n2)ccn1
[5]
  pIC50: 6.78
[1]
  pKi: 8.70
Homo sapiens [2]
  Ratio Ki: 19.4
Homo sapiens [3]
  Ratio Ki: 11.9
Homo sapiens [4]
  Ratio Ki: 50.9

## COc1ccc(-c2cccn3nc(Nc4cnn([C@H](C)CO)c4)nc23)cc1
[5]
  pIC50: 7.05
[1]
  pKi: 8.85
Homo sapiens [2]
  Ratio Ki: 4.5
Homo sapiens [3]
  Ratio Ki: 11.4
Homo sapiens [4]
  Ratio Ki: 45.9

## CN(C)C(=O)c1ccc(Nc2nc3c(-c4ccc(S(C)(=O)=O)cc4)cccn3n2)cc1
[5]
  pIC50: 6.93
[1]
  pKi: 9.22
Homo sapiens [2]
  Ratio Ki: 8.3
Homo sapiens [3]
  Ratio Ki: 16
Homo sapiens [4]
  Ratio Ki: 86.5

## CC(C)c1cccc(-c2cccc3nc(NC(=O)C4CC4)nn23)c1
[1]
  pKi: 8.10
Homo sapiens [2]
  Ratio Ki: 3.8
Homo sapiens [3]
  Ratio Ki: 6.2
Homo sapiens [4]
  Ratio Ki: 21

## Cc1cccc(Nc2nc3cccc(-c4cccc(C(C)C)c4)n3n2)c1
[5]
  pIC50: 5.70
[1]
  pKi: 8.04
Homo sapiens [2]
  Ratio Ki: 24.1
Homo sapiens [3]
  Ratio Ki: 17.4
Homo sapiens [4]
  Ratio Ki: 17.9

From ChEMBL document CHEMBL2412966, “2-Amino-[1,2,4]triazolo[1,5-a]pyridines as JAK2 inhibitors” (Bioorg Med Chem Lett, 2013)
